Assay outcomes deposited in PubChem by Broad Institute.
In the library only some 2.2% were active in any assay of this set; here they are far more common.
Statin myotox sup – suppressors of simvastatin-induced myotoxicity in C2C12 myotubes | ATP luminescence, 48 h; scaled: DMSO 0, geranylgeraniol control 100 | actives 0.78% (n = 330,000) | AID 602340 | rescue of ATP level, % at 7.49 µM;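 active = mean ATP rescue above about 67%, or every replicate alone reaching that limit, limit read from the data, passing the limit was not always enough; inconclusive = no clear call, values can overlap the other calls; inactive = mean under the limit and some replicate under it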;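 note: myotubes were challenged with 10 µM simvastatin during compound exposure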
E-sel inducer – E-selectin induction on HUVECs. HUVEC E-selectin immunofluorescence imaging; normalized: neutral wells 0, TNF-alpha wells 100. actives 0.37% (n = 260,000). P16581. activation, % at 7.58 µM;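 active = mean E-selectin-positive cell signal at least 10% of the positive control, reached in at least 60% of replicates, without over 20% cell loss; inconclusive = no rule given, readout overlaps actives, possibly toxicity-flagged; inactive = the rest, including those meeting only one limit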
Target sequence (P16581 whole entry, looked up): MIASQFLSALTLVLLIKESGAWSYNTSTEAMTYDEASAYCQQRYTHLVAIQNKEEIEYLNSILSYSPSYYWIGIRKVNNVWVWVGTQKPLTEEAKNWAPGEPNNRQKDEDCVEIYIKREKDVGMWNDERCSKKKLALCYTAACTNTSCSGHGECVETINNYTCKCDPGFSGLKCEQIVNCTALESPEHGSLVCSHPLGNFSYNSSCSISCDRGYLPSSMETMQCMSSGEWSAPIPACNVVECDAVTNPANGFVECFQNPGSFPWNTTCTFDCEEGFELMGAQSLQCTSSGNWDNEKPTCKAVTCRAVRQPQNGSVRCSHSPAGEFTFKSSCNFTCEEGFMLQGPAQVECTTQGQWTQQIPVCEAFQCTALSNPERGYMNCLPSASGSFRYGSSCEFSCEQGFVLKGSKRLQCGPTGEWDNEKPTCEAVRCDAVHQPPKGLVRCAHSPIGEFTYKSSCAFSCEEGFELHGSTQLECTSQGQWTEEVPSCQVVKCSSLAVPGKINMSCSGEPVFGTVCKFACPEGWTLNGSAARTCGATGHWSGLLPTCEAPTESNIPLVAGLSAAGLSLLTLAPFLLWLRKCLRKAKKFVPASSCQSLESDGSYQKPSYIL
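Test system: HUVEC | Signal: Immunofluorescence imaging | Read-out: Percent E-selectin-positive cells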
DENV2 CPE rescue – inhibitors of DENV2 cytopathic effect; DENV2-infected cells, cytopathic effect rescue, plate reader; CPE inhibition, % at 9.99 µM; actives 1.7% (n = 350,000); AID 651640; in the data active = CPE inhibition above about 20%, passing the limit was not always enough; inconclusive = no clear call, values can overlap the other calls; tested in BHK-21 cells
A number is an active result; 0 = inactive; ? = inconclusive; - = no result given; ! = not active in a repeat.

SMILES	Statin myotox sup	E-sel inducer	DENV2 CPE rescue
COc1cccc(-c2ccc3n(c2=O)C[C@@H]2[C@@H](CO)[C@H](C(=O)O)[C@H]3N2Cc2ccccc2F)c1	0	0	-
COC(=O)[C@H]1[C@H](CO)[C@H]2Cn3c(ccc(-c4ccc(F)cc4)c3=O)[C@@H]1N2Cc1cccnc1	0	0	0
CN(C)CC1CSCCC1(O)c1ccc(C(F)(F)F)cc1 (stereo unspecified)	-	-	68.9
COC(=O)[C@H]1[C@H](CO)[C@H]2Cn3c(ccc(-c4ccccc4F)c3=O)[C@@H]1N2C(C)=O	0	0	?
O=C(Cc1cccnc1)N1CCCCN2[C@@H](CO)[C@H](c3ccc(C#CC4CC4)cc3)[C@@H]2C1	-	-	0
CCN(CC)c1ccc(/C=C/[N+](=O)[O-])cc1	0	0	0
OC1C2CN3CN(C2)CC1(c1ccccc1)C3 (stereo unspecified)	0	-	0
O=C1C2C3CCC(O3)C2C(=O)N1c1cccc(F)c1 (stereo unspecified)	-	0	0
CCC(=O)N1[C@@H]2c3ccc(-c4cccc(F)c4)c(=O)n3C[C@H]1[C@H](CO)[C@H]2C(=O)OC	0	0	0
C[C@@H]1CN([C@H](C)CO)C(=O)CCCn2nncc2CO[C@H]1CN(C)C(=O)Oc1ccc2ccccc2c1	0	0	56.4!
O=c1c2ccccc2nc(-c2ccco2)n1-c1ccccn1	120.1	-	-
CCOC(=O)c1cccc(C2=C(CNC(=O)c3cccnc3)[C@H]3CC[C@@H](C2)N3Cc2ccccc2)c1	0	0	?
COC(=O)C1=C(c2ccc3ccccc3c2)C[C@@H]2CC[C@H]1N2C(=O)NCCCOC(C)C	0	0	0
O=C(O)[C@@H]1[C@@H](CO)[C@@H]2Cn3c(ccc(-c4cccnc4)c3=O)[C@H]1N2S(=O)(=O)c1ccccc1F	0	0	0
CN1[C@H](CO)[C@H]2c3ccccc3NC[C@H]21	0	0	0
CCCCC1(CN2CCCC2=O)C(=O)NC(=O)NC1=O	106.4	-	-
COC(=O)C1=C(c2c(C)noc2C)C[C@@H]2CC[C@H]1N2C(=O)N1CCC(C)CC1	0	0	51.2
CC12CN3CN(C1)CC(c1ccccc1)(C3)C2=O	101.6	-	-
COC(=O)CC1(Cc2ccccc2)C(=O)NC(=O)NC1=O	0	-	-
COc1ccc(C#Cc2ccc([C@@H]3[C@H]4CN(C(=O)Cc5cccnc5)CCCCN4[C@H]3CO)cc2)cc1	-	0	0
CCc1ccc(NC(=O)CN2CC(c3ccccc3)CC2=O)cc1 (stereo unspecified)	0	0	0
C/C=C/c1ccc(C2[C@@H]3CN(Cc4cccnc4)C[C@H]2N3)cc1 (stereo partly specified)	-	0	0
N#Cc1cccc(-c2ccc([C@H]3[C@H](CO)N4CCCCN(C(=O)Cc5ccccc5)C[C@@H]34)cc2)c1	-	0	0
c1ccc(CN2Cc3ccccc3-n3nncc3C2)nc1	0	0	0
C[C@@H]1CN([C@@H](C)CO)C(=O)CCCn2nncc2CO[C@@H]1CN(C)C(=O)Oc1ccc2ccccc2c1	0	0	0
SMILES	Statin myotox sup	E-sel inducer	DENV2 CPE rescue
COc1ccc(SCC2CN(C)CCC2c2ccc(F)cc2)cc1 (stereo unspecified)	-	0	25.0
C[C@@H]1CN([C@H](C)CO)C(=O)c2c(c3ccccc3n2C)-c2ccccc2CO[C@@H]1CN(C)C(=O)Oc1ccccc1	-	0	0
CCOC(=O)[C@@H]1[C@@H]2NC(=S)N[C@@]1(C)Oc1ccccc12	-	-	0
Cc1ccc(-c2nc3ccccc3c(=O)n2-c2cccc(O)c2)cc1	0	164.3	0
CCC1(Oc2ccccc2)C(=O)NC(=O)NC1=O	107.9	0	0
Clc1ccc([C@H]2CC3CCC2N3)cn1 (stereo partly specified)	-	-	48.8!
CCC(c1ccc(C)cc1)N1C(=O)C2C3CCC(O3)C2C1=O (stereo unspecified)	0	0	25.3
COC(=O)C1=C(c2ccc(F)cc2OCc2ccccc2)C[C@@H]2CC[C@H]1N2C(=O)NCc1cccc(OC)c1	0	0	0
COC(=O)C1=C(c2c(C)noc2C)C[C@@H]2CC[C@H]1N2C(=O)N1CCC(O)CC1	0	0	0
COc1cc2c(c(OC)c1OC)-c1ccc(O)c(=O)cc1[C@@H](N)CC2	0	-	86.2
CN(C)CC1CSCCC1(O)c1ccc(Cl)cc1 (stereo unspecified)	0	-	-
COc1cc2c(c(OC)c1OC)-c1ccc(C(=O)O)cc1[C@@H](NC(C)=O)CC2	0	0	-
NS(=O)(=O)c1nc[nH]c1[N+](=O)[O-]	0	-	29.4
O=[N+]([O-])c1cccc(CCl)c1	0	-	-
